Laboratory results as given in ChEMBL document CHEMBL4373647, “Design, synthesis, and antimicrobial evaluation of 1,4-dihydroindeno[1,2-c]pyrazole tethered carbohydrazide hybrids: exploring their in silico ADMET, ergosterol inhibition and ROS inducing potential” (Medchemcomm, 2019).
In brackets after ≈: the same amount, converted by molar mass. Activity calls are given as the source filed them. The calls are words filed in the database; no cut-off is given here.

How the values were obtained:
Candida albicans [1] = assay: Antifungal activity against Candida albicans MTCC 3017 assessed as inhibition of fungal growth incubated for 24 hrs by agar well diffusion method; assay type: functional; settings: MTCC 3017, 24 h
How it was run: (§1)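 Candida strains from MTCC, pre-cultured and spread on Mueller Hinton agar. Wells received compound dissolved in 10% DMSO, 125–0.97 µg/mL; miconazole standard over the same range, DMSO negative control. After 24 h at 37 °C, MIC was read as the lowest concentration giving an inhibition zone. Duplicate experiments, means given.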

Pichia kudriavzevii [2] = assay: Fungicidal activity against Candida krusei MTCC 3020 assessed as fungal killing incubated for 24 hrs; assay type: functional; settings: MTCC 3020, 24 h
How it was run: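 Compound at 125–0.97 µg/mL in Mueller Hinton broth in microcentrifuge tubes, each Candida strain added, held 24 h at 37 °C. 10 µL of the treated suspension plated on Mueller Hinton agar and incubated a further 24 h at 37 °C. MFC is the lowest concentration that kills the strain. Duplicates, means reported.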

Pseudomonas aeruginosa [3] = assay: Antibacterial activity against Pseudomonas aeruginosa MTCC 2453 assessed as inhibition of bacterial growth incubated for 24 hrs by agar well diffusion method; assay type: functional; settings: MTCC 2453, 24 h
How it was run: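 Strains from MTCC; inoculum at 0.5 McFarland spread on Mueller-Hinton agar; 6 mm wells loaded with compound over 125–0.97 µg/mL; ciprofloxacin positive control (same range), DMSO negative control. Plates held 24 h at 37 °C; MIC taken as lowest concentration giving a clear inhibition zone. Triplicate runs, mean MIC reported.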

Micrococcus luteus = assay: Bactericidal activity against Micrococcus luteus MTCC 2470 assessed as bacterial killing incubated for 24 hrs; assay type: functional; settings: MTCC 2470, 24 h
How it was run: (§2)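 Broth tube assay: compound at 0–125 µg/mL in Mueller Hinton broth, overnight culture added to 0.5 McFarland (1.5 × 10^8 cfu/mL), held 24 h at 37 °C. 10 µL from each tube plated on Mueller Hinton agar. MBC is the lowest concentration that kills the strain. Duplicates, means reported.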

Candida albicans [4] = assay: Antifungal activity against Candida albicans MTCC 4748 assessed as inhibition of fungal growth incubated for 24 hrs by agar well diffusion method; assay type: functional; settings: MTCC 4748, 24 h; how it was run: as §1
Escherichia coli [5] = assay: Ratio of MBC to MIC for Escherichia coli MTCC 739; assay type: functional
Candida albicans [6] = assay: Ratio of MFC to MIC against Candida albicans MTCC 3018; assay type: functional
How it was run: (§3)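 MIC by agar well diffusion: Candida lawns on Mueller-Hinton agar, wells loaded with compound in 10% DMSO (125–0.97 µg/mL), 24 h at 37 °C, lowest concentration giving an inhibition zone. MFC: compound in Mueller-Hinton broth (125–0.97 µg/mL) with yeast, 24 h at 37 °C, 10 µL plated on agar, lowest killing concentration after 24 h. Ratio is MFC/MIC.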

Candida albicans [7] = assay: Antifungal activity against Candida albicans MTCC 227 assessed as inhibition of fungal growth incubated for 24 hrs by agar well diffusion method; assay type: functional; settings: MTCC 227, 24 h; how it was run: as §1
Pichia kudriavzevii [8] = assay: Ratio of MFC to MIC against Candida krusei MTCC 3020; assay type: functional; how it was run: as §3
Raoultella planticola = assay: Ratio of MBC to MIC for Klebsiella planticola MTCC 530; assay type: functional
Candida parapsilosis = assay: Antifungal activity against Candida parapsilosis MTCC 1744 assessed as inhibition of fungal growth incubated for 24 hrs by agar well diffusion method; assay type: functional; settings: Lodderomyces parapsilosis, MTCC 1744, 24 h; how it was run: as §1
Staphylococcus aureus = assay: Bactericidal activity against Staphylococcus aureus MTCC 96 assessed as bacterial killing incubated for 24 hrs; assay type: functional; settings: MTCC 96, 24 h; how it was run: as §2
Pichia sporocuriosa = assay: Antifungal activity against Issatchenkia hanoiensis MTCC 4755 assessed as inhibition of fungal growth incubated for 24 hrs by agar well diffusion method; assay type: functional; settings: MTCC 4755, 24 h; how it was run: as §1
Nakaseomyces glabratus = assay: Antifungal activity against Candida glabrata MTCC 3019 assessed as inhibition of fungal growth incubated for 24 hrs by agar well diffusion method; assay type: functional; settings: MTCC 3019, 24 h; how it was run: as §1
Pseudomonas aeruginosa [9] = assay: Bactericidal activity against Pseudomonas aeruginosa MTCC 2453 assessed as bacterial killing incubated for 24 hrs; assay type: functional; settings: MTCC 2453, 24 h; how it was run: as §2
Escherichia coli [10] = assay: Bactericidal activity against Escherichia coli MTCC 739 assessed as bacterial killing incubated for 24 hrs; assay type: functional; settings: MTCC 739, 24 h; how it was run: as §2
Candida albicans [11] = assay: Induction of ROS generation in Candida albicans MTCC 3017 assessed as accumulation of intracellular ROS level by measuring fluorescence intensity at 25 ug/ml after 24 hrs by DCFH-DA probe based fluorimetric assay; assay type: functional, organism-based
How it was run: (§4)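 C. albicans MTCC 3017 biofilms grown 24 h at 37 °C in 96-well plates, then treated 24 h with compound at 0, 5, 10, 15, 20, 25 µg/mL; untreated cells served as control. Cells then loaded with 10 µM DCFH-DA for 24 h in the dark, and fluorescence read at 485 nm excitation and 535 nm emission. Triplicates.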

[12] = target: Lanosterol 14-alpha demethylase (Candida albicans (strain SC5314 / ATCC MYA-2876) (Yeast), UniProt P10613); assay: Inhibition of CYP51 in Candida albicans MTCC 3017 assessed as reduction in ergosterol level incubated for 20 hrs by UV-visible spectrophotometry analysis
Lanosterol 14-alpha demethylase, sequence (P10613 whole entry): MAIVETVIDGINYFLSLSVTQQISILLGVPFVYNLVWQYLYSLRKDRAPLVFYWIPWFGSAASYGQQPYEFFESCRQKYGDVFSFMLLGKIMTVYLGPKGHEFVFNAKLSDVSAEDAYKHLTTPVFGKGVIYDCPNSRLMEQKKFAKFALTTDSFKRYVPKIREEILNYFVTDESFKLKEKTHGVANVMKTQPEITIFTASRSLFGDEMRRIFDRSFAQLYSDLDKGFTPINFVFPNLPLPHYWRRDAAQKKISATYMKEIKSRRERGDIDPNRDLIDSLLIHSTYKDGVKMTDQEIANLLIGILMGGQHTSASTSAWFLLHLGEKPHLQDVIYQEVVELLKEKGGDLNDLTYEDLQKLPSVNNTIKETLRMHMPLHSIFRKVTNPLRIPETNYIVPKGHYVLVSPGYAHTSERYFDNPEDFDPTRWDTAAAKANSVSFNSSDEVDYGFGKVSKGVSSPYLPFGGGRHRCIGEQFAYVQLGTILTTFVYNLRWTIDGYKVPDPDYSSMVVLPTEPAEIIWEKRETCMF
How it was run: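 Modified Breivik–Owades sterol method: Mueller Hinton broth with compound at 0, 2, 4, 8, 16 µg/mL, inoculated with single Candida colonies, shaken at 200 rpm for 20 h at 30 °C. Pellets washed and weighed, saponified in 25% alcoholic KOH for 70 min at 90 °C, sterols extracted into n-heptane, diluted 1:5 in ethanol and scanned at 230–310 nm. Triplicates.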

Candida albicans [13] = assay: Induction of ROS generation in Candida albicans MTCC 3017 assessed as accumulation of intracellular ROS level by measuring fluorescence intensity after 24 hrs by DCFH-DA probe based fluorimetric assay; assay type: functional, organism-based; how it was run: as §4
Candida albicans [14] = assay: Induction of ROS generation in Candida albicans MTCC 3017 assessed as accumulation of intracellular ROS level by measuring fluorescence intensity at 5 ug/ml after 24 hrs by DCFH-DA probe based fluorimetric assay; assay type: functional, organism-based; how it was run: as §4

Row | MIC (Candida albicans [1]) [µg/mL] | MIC (Pseudomonas aeruginosa [3]) [µg/mL] | MIC (Candida albicans [4]) [µg/mL] | MIC (Candida albicans [7]) [µg/mL] | MIC (Candida parapsilosis) [µg/mL] | MIC (Pichia sporocuriosa) [µg/mL] | MIC (Nakaseomyces glabratus) [µg/mL] | inhibition (INH) [12] | SMILES | MFC (Pichia kudriavzevii [2]) [µg/mL] | MBC (Micrococcus luteus) [µg/mL] | Ratio (Escherichia coli [5]) | Ratio (Candida albicans [6]) | Ratio (Pichia kudriavzevii [8]) | Ratio (Raoultella planticola) | MBC (Staphylococcus aureus) [µg/mL] | MBC (Pseudomonas aeruginosa [9]) [µg/mL] | MBC (Escherichia coli [10]) [µg/mL] | Activity (Candida albicans [11]) | Activity (Candida albicans [13]) | Activity (Candida albicans [14])
1 | 7.8 (≈ 24.5 µM) | 7.8 (≈ 24.5 µM) | > 31.2 | 7.8 (≈ 24.5 µM) | 15.6 (≈ 49 µM) | 31.2 (≈ 98 µM) | > 31.2 | – | O=C(N/N=C/c1ccc(O)cc1)c1n[nH]c2c1Cc1ccccc1-2 | 31.2 (≈ 98 µM) | 15.6 (≈ 49 µM) | 2 | 2 | 2 | 2 | 7.8 (≈ 24.5 µM) | 15.6 (≈ 49 µM) | 7.8 (≈ 24.5 µM) | – | – | –
2 | 3.9 (≈ 10.1 µM) | 7.8 (≈ 20.2 µM) | 15.6 (≈ 40.4 µM) | 7.8 (≈ 20.2 µM) | 15.6 (≈ 40.4 µM) | 15.6 (≈ 40.4 µM) | 15.6 (≈ 40.4 µM) | Dose-dependent effect | COc1ccc2c(c1)Cc1c(C(=O)N/N=C/c3c(F)cc(F)cc3F)n[nH]c1-2 | 31.2 (≈ 80.8 µM) | 15.6 (≈ 40.4 µM) | 2 | 2 | 2 | 2 | 7.8 (≈ 20.2 µM) | 15.6 (≈ 40.4 µM) | 7.8 (≈ 20.2 µM) | Active | Dose-dependent effect | Active
3 | 7.8 (≈ 23.2 µM) | 7.8 (≈ 23.2 µM) | 15.6 (≈ 46.4 µM) | 7.8 (≈ 23.2 µM) | 15.6 (≈ 46.4 µM) | 31.2 (≈ 92.8 µM) | 15.6 (≈ 46.4 µM) | – | O=C(N/N=C/c1ccc(O)cc1)c1n[nH]c2c1Cc1cc(F)ccc1-2 | 31.2 (≈ 92.8 µM) | 15.6 (≈ 46.4 µM) | 2 | 2 | 2 | 2 | 7.8 (≈ 23.2 µM) | 15.6 (≈ 46.4 µM) | 7.8 (≈ 23.2 µM) | – | – | –
4 | 3.9 (≈ 10.3 µM) | 7.8 (≈ 20.6 µM) | 7.8 (≈ 20.6 µM) | 3.9 (≈ 10.3 µM) | 7.8 (≈ 20.6 µM) | 15.6 (≈ 41.2 µM) | 7.8 (≈ 20.6 µM) | Dose-dependent effect | COc1ccc2c(c1)Cc1c(C(=O)N/N=C/c3ccc(O)c(OC)c3)n[nH]c1-2 | 15.6 (≈ 41.2 µM) | 7.8 (≈ 20.6 µM) | 2 | 2 | 2 | 2 | 7.8 (≈ 20.6 µM) | 15.6 (≈ 41.2 µM) | 7.8 (≈ 20.6 µM) | Active | Dose-dependent effect | Active
5 | 7.8 (≈ 22.4 µM) | 7.8 (≈ 22.4 µM) | 3.9 (≈ 11.2 µM) | 7.8 (≈ 22.4 µM) | 15.6 (≈ 44.8 µM) | 15.6 (≈ 44.8 µM) | 3.9 (≈ 11.2 µM) | – | COc1cc(/C=N/NC(=O)c2n[nH]c3c2Cc2ccccc2-3)ccc1O | 31.2 (≈ 89.6 µM) | 15.6 (≈ 44.8 µM) | 2 | 2 | 2 | 2 | 7.8 (≈ 22.4 µM) | 15.6 (≈ 44.8 µM) | 15.6 (≈ 44.8 µM) | – | – | –
